# mIAP inh: blocks mouse intestinal alkaline phosphatase | purified mouse IAP, CDP-Star luminescence, 30 min | 330,000 tested, 0.2% active | inhibition, % at 10 µM;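 active means inhibition of at least 40% at 10 µM in the primary screen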
# bIAP inh: intestinal alkaline phosphatase (bovine) inhibition; purified bovine IAP, CDP-star luminescence, 30 min; inhibition, % at 20 µM; 190,000 tested, under 10 active;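 active means over 50% inhibition of intestinal alkaline phosphatase at 20 µM in the single-dose screen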
#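 Incubation: 30 min reaction at room temperature / Material: purified bovine intestinal alkaline phosphatase (IAP) enzyme / Input: enzyme at 1/65,000,000 dilution / Dosing: 20 µM single dose / Signal: CDP-star luminescence signal / Reagent: CDP-star chemiluminescent phosphatase substrate, 30 µM final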
# hIAP block: blocks human intestinal alkaline phosphatase | P09923 | purified IAP, CDP-Star luminescence, 30 min | inhibition, % at 10 µM | 330,000 tested, 0.12% active | AID 2544;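 active means inhibition reaching a set limit with compound at 10 µM in the primary screen, cut at about 35% in these data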
# Target sequence (P09923 whole entry, looked up): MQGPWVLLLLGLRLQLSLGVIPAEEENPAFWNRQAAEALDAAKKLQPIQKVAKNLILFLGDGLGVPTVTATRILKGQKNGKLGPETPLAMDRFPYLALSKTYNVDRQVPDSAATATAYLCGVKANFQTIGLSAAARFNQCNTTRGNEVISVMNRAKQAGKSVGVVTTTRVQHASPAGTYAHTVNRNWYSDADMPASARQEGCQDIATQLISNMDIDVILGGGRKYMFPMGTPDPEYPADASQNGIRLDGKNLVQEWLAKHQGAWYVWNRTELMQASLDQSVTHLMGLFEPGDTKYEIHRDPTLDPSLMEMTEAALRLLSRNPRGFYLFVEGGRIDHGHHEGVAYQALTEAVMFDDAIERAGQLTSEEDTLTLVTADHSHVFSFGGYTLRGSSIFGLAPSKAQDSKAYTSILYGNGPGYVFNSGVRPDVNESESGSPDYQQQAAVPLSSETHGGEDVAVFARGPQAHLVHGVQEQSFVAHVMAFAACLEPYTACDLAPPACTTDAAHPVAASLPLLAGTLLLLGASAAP
# bIAP act: intestinal alkaline phosphatase (bovine) activation | purified bovine IAP, CDP-star luminescence, 30 min; active compounds read high; fold of DMSO-control signal, blank-subtracted | 200,000 tested, 0.17% active | activation factor at 20 µM;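 active means activation factor of 2 or more at 20 µM, a signal rise over negative controls twice the positive control's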
# hIAP activ: human IAP activation; P09923; purified human IAP, CDP-Star luminescence, 30 min; active compounds read high; 1 = vehicle-only enzyme, 0 = enzyme-free background; activation factor at 10 µM; 330,000 tested, 0.16% active;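 active means activation factor of the enzyme at least 2-fold when tested at 20 µM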
# mIAP activ: mouse IAP activation; muIAP, CDP-Star luminescence, 30 min; active compounds read high; 1 = vehicle-only enzyme signal, 0 = enzyme-free wells; activation factor at 10 µM; 330,000 tested, 0.24% active;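 active means activation factor of at least 2 at 20 µM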
#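 System: Mouse IAP enzyme | Also added: CDP-Star substrate | Dosing: Compounds dispensed in DMSO | Schedule: 30 min enzyme-substrate-compound incubation at room temperature | Technique: Chemiluminescence readout | Control set: DMSO-only wells and no-enzyme negative control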
# A number is an active result; . = inactive; / = not tested or not shown. The list is not random: actives were taken first. Their share in the collection is about 0.77%.
SMILES,mIAP inh,bIAP inh,hIAP block,bIAP act,hIAP activ,mIAP activ
c1ccc(N2N=C(c3cccs3)CC2c2ccco2)cc1 (centres undefined),.,.,.,.,.,2.08
CCS(=O)(=O)N1CCC(C(=O)Nc2cccc(F)c2)CC1,.,/,.,/,.,.
N/C(=N\OC(=O)c1cccc2ccccc12)c1cccc([N+](=O)[O-])c1,.,.,.,.,.,.
CCOc1ccc(NC(=O)CCC(=O)NNC(=O)COc2ccc(C)cc2Br)cc1,49,/,.,/,.,.
CCOC(=O)c1ccc(NC(=O)NCc2ccc(OC)cc2)cc1,.,.,.,.,.,2.2
S=C(Nc1ccc(Oc2ccc(NC(=S)NC3CCCCC3)cc2)cc1)NC1CCCCC1,.,.,.,.,.,2.42
Cc1cc(S(=O)(=O)N2CCCC(N(C)CCc3ccccn3)C2)c(C)cc1Cl (centres undefined),.,/,.,/,.,.
Cc1ccc(S(=O)(=O)N2CCN(c3nn(C)c(=O)n(C)c3=O)CC2)cc1C,.,/,.,/,.,.
COC(=O)c1ccc(NC(=S)NC2CC2)cc1,.,.,.,.,.,.
COc1cccc(NC(=O)CN(C)C(=O)c2cccc(S(=O)(=O)N3CC4(C)CC3CC(C)(C)C4)c2)c1 (centres undefined),.,/,.,/,.,.
CN(C)c1cccc(C(=O)OCC(=O)NC2CCCC2)c1,.,/,.,/,.,.
CC(c1ccccc1)N1CCn2c(nc3cc(NC(=O)NC4CCCCC4)ccc32)C1 (centres undefined),/,.,/,2.5,/,/
COCCNC(=O)c1cc2cc(Cl)cc(Cl)c2oc1=O,.,.,.,.,.,.
CC(C)(C)c1ccc(NC(=O)COc2ccc(-n3ccnc3)cc2)cc1,.,.,.,2.6,.,.
CC(NC(=O)NC1CCCCC1)C(c1cccs1)N1CCN(Cc2ccccc2)CC1 (centres undefined),.,.,.,3.4,.,.
CC1CCN(CCc2nc3cc(NC(=O)NC4CCCCC4)ccc3n2C)CC1,.,.,.,2.5,.,.
COc1ccc(-c2csc(=Nc3ccccc3)n2CCO)cc1,.,.,.,2,.,.
COCCN(C(=O)Cc1cccs1)C(C(=O)NC1CCCC1)c1ccc(OC)c(OC)c1 (centres undefined),.,.,.,.,.,.
O=C(Nc1nnc(SCc2cccnc2)s1)C1CC(=O)N(c2ccccc2)C1 (centres undefined),.,/,.,/,.,.
Cc1ccc(NC(=S)NCCC(c2ccccc2)c2ccccc2)c(C)c1,.,.,.,.,.,4.07
COc1cc2nc(SCC(=O)NCCc3ccccc3)n(Cc3ccco3)c(=O)c2cc1OC,.,.,.,2,.,.
Clc1ccc(N2N=C(c3cccs3)CC2c2ccco2)cc1 (centres undefined),.,.,.,.,.,.
COc1ccc(NC(=S)NNC(=O)CCn2cc([N+](=O)[O-])cn2)cc1,.,.,.,.,2.1,.
CCOc1ccc(N(CC(=O)Nc2ccc(C)c(C)c2)S(=O)(=O)c2c(C)noc2C)cc1,.,.,.,.,.,2.08
CCCC(=O)Nc1nnc(-c2ccco2)s1,.,.,.,.,.,.
SMILES,mIAP inh,bIAP inh,hIAP block,bIAP act,hIAP activ,mIAP activ
CC1(C)Oc2ccc3ccc(=O)oc3c2/C(=C/Nc2ccccc2)C1=O,41,.,.,.,.,.
CC(C)(C)OC(=O)[C@H](Cc1ccccc1)NC(=O)c1nc[nH]c1C(=O)N1CCN(C(=O)OC(C)(C)C)CC1,41.4,/,.,/,.,.
C=CCn1c(SCC(=O)NCC2CCCO2)nc2c([nH]c3ccccc32)c1=O (centres undefined),.,/,.,/,.,.
COc1ccc(/C=C/C(=O)NCC(=O)N/N=C(/C)c2ccc(Cl)cc2)cc1,.,/,.,/,.,.
COCC(=O)NC1CC2CCCC(C1)N2Cc1ccccc1 (centres undefined),.,.,.,.,.,.
CCCC(=O)OCCNc1cc(SCc2ccco2)c2nonc2c1[N+](=O)[O-],49,.,.,.,.,.
COc1ccc(S(=O)(=O)N2CC(O)CC2C(=O)OCc2nc3sc(C)c(C)c3c(=O)[nH]2)cc1 (centres undefined),.,.,.,.,.,.
CCOc1ccc(-c2n[nH]c(=S)o2)cc1,44,.,.,.,.,.
CCOC(=O)C1(CCCc2ccccc2)CCN(S(=O)(=O)N(C)C)CC1,.,/,.,/,.,.
Cc1cc(C)cc(NC(=S)NCCN(C2CCCCC2)C2CCCC2)c1,.,/,.,.,.,2.1
COC(=O)c1ccc(NC(=S)NC2CCc3ccccc32)cc1 (centres undefined),.,.,.,.,.,2.9
CCc1ccc(C(C)NC(=S)NCc2ccc(F)cc2)cc1 (centres undefined),.,/,.,/,.,2.1
CC(C)(C)OC(=O)N1CCN(C(=O)c2[nH]cnc2C(=O)N[C@@H](Cc2ccccc2)C(=O)OCc2ccccc2)CC1,.,/,.,/,.,.
CC(NC(=O)Nc1ccc(Cl)cc1)C(c1cccs1)N1CCOCC1 (centres undefined),.,.,.,.,.,2.4
COc1ccc(NC(=O)CNc2ccccc2C(C)=O)cc1S(=O)(=O)N1CCOCC1,.,/,.,/,.,.
O=C(NC1CCN(Cc2ccc(Cl)cc2)CC1)c1cn(-c2ccccc2)nc1-c1cccnc1,.,/,.,/,.,2.3
C1CCC(c2nn3c(-c4n[nH]c5c4CCC5)nnc3s2)CC1,.,.,.,4.3,.,.
O=C(NCCCN1CCOCC1)C(=O)N/N=C/c1ccccc1Cl,.,/,.,/,.,.
S=C(Nc1ccc(Oc2ccccc2)cc1)NC1CCCCC1,.,.,.,.,.,3.5
O=C(CCNS(=O)(=O)c1ccccc1)OCC(=O)c1ccc(Br)cc1,.,/,.,/,.,.
CC(C)(C)C(=O)Nc1nc2cc3c(cc2s1)OCO3,.,/,.,/,.,.
O=C(NCCc1c[nH]c2ccccc12)Nc1cccc2ccccc12,.,.,.,.,.,2.3
CCOC(=O)N1CCN(C(=O)CSC2=NS(=O)(=O)c3ccccc3N2)CC1,.,/,.,/,.,.
CC(C)CC(OC(=O)c1ccc(Cl)nc1)C(=O)NC1CCCC1 (centres undefined),.,/,.,/,.,.

# Assay outcomes from PubChem.
